Measured values as given in ChEMBL document CHEMBL2163240, “Griseusins F and G, spiro-naphthoquinones from a tin mine tailings-derived alkalophilic Nocardiopsis species” (J Nat Prod, 2012).
Converted amounts (≈) assume the structure as drawn.

Key:
Staphylococcus aureus = test: Antibacterial activity against Staphylococcus aureus ATCC 29213 after overnight incubation by agar well diffusion assay; assay type: functional
Micrococcus luteus = test: Antibacterial activity against Micrococcus luteus after overnight incubation by agar well diffusion assay; assay type: functional
Bacillus subtilis = test: Antibacterial activity against Bacillus subtilis after overnight incubation by agar well diffusion assay; assay type: functional
CFPAC-1 = test: Cytotoxicity against human CFPAC-1 cells after 24 to 72 hrs by MTT assay; assay type: functional, cell-based
Method in brief: (§1)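 Cells (from Kunming Medical University) seeded at 5 × 10^4 cells/mL, preincubated 24 h at 37 °C, then given graded concentrations of test chemical in DMSO; cisplatin as positive control. MTT staining after 24, 48 and 72 h, OD 492 nm versus negative control; IC50 = concentration giving 50% cell death, from concentration–viability plot.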

ACHN = test: Cytotoxicity against human ACHN cells after 24 to 72 hrs by MTT assay; assay type: functional, cell-based; method in brief: as §1
HCT-116 = test: Cytotoxicity against human HCT116 cells after 24 to 72 hrs by MTT assay; assay type: functional, cell-based; method in brief: as §1
[1] = Cytotoxicity against human MDA-MB-435S cells after 24 to 72 hrs by MTT assay; assay type: functional, cell-based; method in brief: as §1
B16 = test: Cytotoxicity against mouse B16 cells after 24 to 72 hrs by MTT assay; assay type: functional, cell-based; method in brief: as §1

MIC (Staphylococcus aureus) | MIC (Micrococcus luteus) | MIC (Bacillus subtilis) | Structure (SMILES) | IC50 (CFPAC-1) | IC50 (ACHN) | IC50 (HCT-116) | IC50 [1] | IC50 (B16)
0.28 µg/mL (≈ 0.845 µM) | 1.19 µg/mL (≈ 3.59 µM) | 0.64 µg/mL (≈ 1.93 µM) | O=C(O)c1cn(C2CC2)c2cc(N3CCNCC3)c(F)cc2c1=O [CIPROFLOXACIN] |  |  |  |  | 
0.91 µg/mL (≈ 1.98 µM) | 1.27 µg/mL (≈ 2.76 µM) | 1.65 µg/mL (≈ 3.58 µM) | CC(=O)C[C@]12C(=O)c3cccc(O)c3C(=O)[C@H]1[C@@]1(O[C@H](C)C[C@H](O)[C@H]1O)O[C@@H]1CC(=O)O[C@@H]12 [GRISEUSIN F] | 640 nM | 550 nM | 700 nM | 820 nM | 430 nM
0.8 µg/mL (≈ 1.75 µM) | 1.47 µg/mL (≈ 3.21 µM) | 1.33 µg/mL (≈ 2.9 µM) | CC(=O)C[C@]12C(=O)c3cccc(O)c3C(=O)[C@H]1[C@@]1(O[C@H](C)CC(=O)[C@H]1O)O[C@@H]1CC(=O)O[C@@H]12 [GRISEUSIN G] | 420 nM | 460 nM | 580 nM | 690 nM | 370 nM
